# Source: ChEMBL document CHEMBL1126100, “Anticancer activity in murine and human tumor cell lines of bis(platinum) complexes incorporating straight-chain aliphatic diamine linker groups” (J Med Chem, 1992)
# Experiments:
# Format in all cases: functional, cell-based
# P388PtR4 = assay: In vitro growth inhibition by the compound was determined in cisplatin-resistant murine P388PtR4 cell lines; conditions: Mus musculus
# Summary of the method: (§1)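 Growth inhibition of murine leukemia lines (cisplatin-resistant variants and cisplatin-sensitive L1210S, P388S) followed a published procedure, read out as ID50. Values are mean ± SEM of 3 to 17 separate experiments, or averages of at least two experiments. Each experiment's value was the mean of duplicates.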
# L1210 = assay: In vitro growth inhibition by the compound was determined in cisplatin-sensitive murine L1210S cell lines; conditions: Mus musculus; summary of the method: as §1
# NCI-H23 = assay: In vitro growth inhibition by the compound was determined in human H23 tumor cell lines
# Summary of the method: (§2)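 ID50 (µM) for growth inhibition of human tumor lines: HCT-8 colon adenocarcinoma and the H23, AH125 and H520 non-small cell lung carcinomas. Reported as mean ± SEM of at least four experiments, or as the average of at least two separate experiments.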
# HCT-8 = assay: In vitro growth inhibition by the compound was determined in human HCT-8 tumor cell lines; summary of the method: as §2
# L1210 (DDP5) = assay: In vitro growth inhibition by the compound was determined in cisplatin-resistant murine L1210DDP5 cell lines; conditions: Mus musculus; summary of the method: as §1
# P388/S = assay: In vitro growth inhibition by the compound was determined in cisplatin-sensitive murine P388S cell lines; conditions: Mus musculus; summary of the method: as §1
# L1210 (PtR4) = assay: In vitro growth inhibition by the compound was determined in cisplatin-resistant murine L1210PtR4 cell lines; conditions: Mus musculus; summary of the method: as §1
# L1210 (DACH) = assay: In vitro growth inhibition by the compound was determined in cisplatin-resistant murine L1210DACH cell lines; conditions: Mus musculus; summary of the method: as §1
# NCI-H520 = assay: In vitro growth inhibition by the compound was determined in human H520 tumor cell lines; summary of the method: as §2
# AH125 cell line = assay: In vitro growth inhibition by the compound was determined in human AH125 tumor cell lines; summary of the method: as §2
Substance,ID50 (P388PtR4) [nM],ID50 (L1210) [nM],ID50 (NCI-H23) [nM],ID50 (HCT-8) [nM],ID50 (L1210 (DDP5)) [nM],ID50 (P388/S) [nM],ID50 (L1210 (PtR4)) [nM],ID50 (L1210 (DACH)) [nM],ID50 (NCI-H520) [nM],ID50 (AH125 cell line) [nM]
CI-973,3700,1400,3900,4200,8600,220,5400,3600,3900,
"mu-(1,7-Heptanediamine-N,N')bis-(cis-aminedichloroplatimum (II))",910,220,30,100,1230,140,730,500,,120
CISPLATIN,23300,920,310,1300,16100,700,19100,2100,470,700
"0-Hexyl-1,3-diamine-platinum 2,2-dichloride",2260,210,,,380,210,190,9500,,
"mu-(1,7-nanodiamine-N,N')bis-(cis-aminedichloroplatimum (II))",3200,290,56,190,2800,210,2200,1600,140,260
"mu-(1,5-pentanediamine-N,N')bis-(aminedioato(2-)-O,O'platimum (II))",16000,3830,1480,4420,17200,2060,13000,9490,1830,3680
